# Calls of active or inactive are those of the source.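 How the source made its calls, unless noted: active means viability at or under a set limit in both replicates, limit being median viability minus 3 SD (cut at about 48% in these data, passing the limit was not always enough); inconclusive means at or under the limit in just one replicate; inactive means at or above the limit in both replicates.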
# How the values were obtained:
# [1] = reduced viability of SK-BR-3 breast cancer cells – cell-based, 24 h, human, pilot screen (AID 572;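 active means viability at or below 10% of carrier control in both of two separate runs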;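 further: compound exposure lasted between 18 and 24 h rather than exactly 24 h; 100% = carrier-treated control wells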); details: SK-BR-3 viability, CellTiter-Glo luminescence, at 10 µM, stronger effect = lower value
# [2] = HUVEC growth inhibition – cell-based, human, primary screen (AID 575;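 active means viability at or below 30% in both replicate assays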;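 further: 100% = median of untreated cell wells with 0.1% DMSO on each plate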); details: HUVEC proliferation, CellTiter-Glo luminescence, 72 h; at 10 µM; stronger effect = lower value
# In short: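 Timing: 72 h treatment at 37 °C; material: HUVEC primary cells; technique: CellTiter-Glo luminescence measuring cellular ATP; controls: vehicle and MePR control wells; measure: percent of median DMSO-control luminescence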
# [3] = H69AR cell proliferation blockers – human, duplicate replicates, primary screen (AID 580); details: H69AR lung tumor cells viability, ATP luminescence, 72 h; at 10 µM; stronger effect = lower value;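 further: 100% = mean luminescence of untreated wells and 0% = no signal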
# [4] = MRP1 drug-resistance reversers in H69AR cells – cell-based, doxorubicin co-treatment, pilot screen (AID 601;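 active means viability loss from added drug above about 55%, and viability with drug at most 40%, in both replicates, limit read from the data, passing the limit was not always enough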); details: CellTiter-Glo, 72 h, at 10 µM; for differential viability (reversal): stronger effect = higher value
# [5] = yeast transport mutant growth inhibition pilot in 384-well plates, post-Golgi transport modulator project (AID 636; in the data active means inhibition above about 31%); details: absorbance 615 nm, about 18 h, stronger effect = higher value
# [6] = growth suppression of yeast trafficking mutant, preliminary HTS, modulators of trafficking downstream of Golgi apparatus project, 1536-format plate, OD 615 nm (AID 637; in the data active means inhibition above about 30%); details: yeast transport mutant growth, absorbance 615 nm, 18 h; stronger effect = higher value
# [7] = H69AR cells + 2 uM doxorubicin, measured here: viability with 2 uM doxorubicin, stronger effect = lower value
# [8] = H69AR cells, compound alone cytotoxicity
Structure (SMILES),viability [1],viability [2],viability [3],differential viability (reversal) ([4]; H69AR cells + 2 uM doxorubicin),"viability [4, 7] [%]","viability [4, 8] [%]",inhibition [5],inhibition [6]
CCOc1cc(/C=N/n2cnnc2)cc(Br)c1O,104% (inactive),103% (inactive),83.3% (inactive),-8.45% (inactive),91.8,83.3,-2.37% (inactive),8.33% (inactive)
CNC(=O)c1ccc2nc(NC(C)=O)sc2c1,110% (inactive),102% (inactive),99.9% (inactive),9.57% (inactive),90.4,99.9,-7.2% (inactive),-0.36% (inactive)
Cc1ccc(NC(=O)c2ccco2)c(NC(=O)CN2C(=O)c3ccccc3C2=O)c1,97% (inactive),110% (inactive),87.6% (inactive),-18.2% (inactive),106,87.6,-0.41% (inactive),3.27% (inactive)
CCOC(=O)CSc1nnc(-c2ccc(NS(=O)(=O)c3ccc(C)cc3)cc2)o1,87% (inactive),56% (inactive),91.5% (inactive),5.14% (inactive),86.4,91.5,-4.29% (inactive),-5.67% (inactive)
Cc1ccc(-c2nnc(-c3cccc(Br)c3)o2)cc1,106% (inactive),99.7% (inactive),89.6% (inactive),-3% (inactive),92.7,89.6,-6.76% (inactive),4% (inactive)
CCc1nnc(-n2nc(C)cc2-c2ccccc2)n1N,107% (inactive),118% (inactive),93.5% (inactive),2.83% (inactive),90.7,93.5,-2.47% (inactive),-1.8% (inactive)
CC(=O)Oc1cccc2c1C(=O)c1c(OC(C)=O)cc(C(=O)O)cc1C2=O,90% (inactive),60.2% (inactive),86.7% (inactive),0.27% (inactive),86.4,86.7,4.16% (inactive),7.17% (inactive)
Cc1csc(NC(=O)c2cccs2)n1,119% (inactive),93.9% (inactive),89.7% (inactive),3.83% (inactive),85.8,89.7,-1.43% (inactive),1.48% (inactive)
COc1cc(C2c3c(oc4c(C)cc(C)cc4c3=O)C(=O)N2Cc2cccnc2)ccc1O (stereo not given),78% (inactive),69.1% (inactive),80.2% (inactive),2.59% (inactive),77.6,80.2,0.13% (inactive),2.42% (inactive)
COc1cccc(-c2cc(C(=O)Nc3c(C)nn(Cc4ccccc4)c3C)no2)c1,158% (inactive),82.6% (inactive),98.2% (inactive),8.66% (inactive),89.5,98.2,-5.81% (inactive),-7.33% (inactive)
CC(CN1c2ccccc2Sc2ccccc21)N(C)C (stereo not given),88% (inactive),62.9% (inactive),92.2% (inactive),4.55% (inactive),87.7,92.2,-2.73% (inactive),-1.67% (inactive)
CCOC(=O)CSc1nnc(NCC(=O)OC(C)C)c(=O)[nH]1,102% (inactive),93.9% (inactive),93.3% (inactive),1.93% (inactive),91.4,93.3,-1.56% (inactive),-3.61% (inactive)
COc1cccc(N2C(=O)N(c3ccccc3Cl)C3CS(=O)(=O)CC32)c1 (stereo not given),93% (inactive),106% (inactive),98% (inactive),9.28% (inactive),88.7,98,-6.71% (inactive),3.45% (inactive)
CCC(=O)OC1(C#CCOc2ccc(OC)cc2)CCN(C)CC1,94% (inactive),105% (inactive),105% (inactive),1.41% (inactive),103,105,-0.53% (inactive),1.64% (inactive)
COc1cc2c3c(c1)/C(=C1/SC(NC(C)=O)=NC1=O)C(=O)N3C(C)(C)C=C2C,91% (inactive),54.8% (inactive),72.2% (inactive),-7.9% (inactive),80.2,72.2,-10% (inactive),-1.77% (inactive)
Cc1nc(-c2coc3cc(OCC(=O)O)ccc3c2=O)cs1,93% (inactive),107% (inactive),90.5% (inactive),1.5% (inactive),89,90.5,-5.14% (inactive),-7.64% (inactive)
CCOc1ccccc1OCCCCN1CCCC1,87% (inactive),109% (inactive),91.5% (inactive),2.1% (inactive),89.4,91.5,-2.21% (inactive),-1.97% (inactive)
COc1ccc(-n2nnnc2SCC(=O)c2ccc(O)c(O)c2)cc1,74% (inactive),58.6% (inactive),34.7% (active),-41.9% (inactive),76.6,34.7,-5.89% (inactive),-1.45% (inactive)
Cc1cccc(N2C(=O)CC(N(C(=O)c3ccco3)c3cccc(C)c3)C2=O)c1 (stereo not given),104% (inactive),98.8% (inactive),98.5% (inactive),-3.33% (inactive),102,98.5,0% (inactive),6.13% (inactive)
c1ccc(CSc2nnc(-c3cccs3)n2Cc2ccco2)cc1,86% (inactive),90.3% (inactive),83.2% (inactive),-0.12% (inactive),83.4,83.2,1.37% (inactive),-0.65% (inactive)
O=S(=O)(c1cccs1)N1CCN(Cc2nc3ccccc3s2)CC1,87% (inactive),72.1% (inactive),84.9% (inactive),-16.2% (inactive),101,84.9,4.79% (inactive),30.2% (active)
O=C1C2ON(c3ccc(Cl)cc3)C(c3ccco3)C2C(=O)N1c1ccccc1 (stereo not given),116% (inactive),81.4% (inactive),100% (inactive),8.97% (inactive),91.2,100,-2.6% (inactive),-3.61% (inactive)
Nc1ccc(S(=O)(=O)c2ccc(N)cc2)cc1,95% (inactive),85.9% (inactive),106% (inactive),19.4% (inactive),87.1,106,-2.21% (inactive),5.17% (inactive)
COc1ccccc1-c1noc(-c2ccco2)n1,102% (inactive),91% (inactive),90.7% (inactive),-2.78% (inactive),93.5,90.7,0% (inactive),-3.55% (inactive)
Cc1ccc(Nc2nc(N)nc(CN3CCN(Cc4ccc5c(c4)OCO5)CC3)n2)cc1,93% (inactive),106% (inactive),82.2% (inactive),2.44% (inactive),79.7,82.2,-8.27% (inactive),-4.91% (inactive)
